Source: ChEMBL document CHEMBL1133558, “Structural determinants of AMPA agonist activity in analogues of 2-amino-3-(3-carboxy-5-methyl-4-isoxazolyl)propionic acid: synthesis and pharmacology” (J Med Chem, 2000)

Legend:
[1] = target: Glutamate receptor ionotropic, kainate; assay: Inhibition of [3H]-Kainic acid binding to rat brain membranes.; type: cell membranes, Membrane
[2] = target: T1, Glutamate receptor ionotropic, AMPA (Rattus norvegicus, UniProt P19490+P19491+P19492+P19493); assay: Inhibition of [3H]AMPA binding to rat brain membranes.; type: cell membranes, Membrane
[3] = target: Glutamate NMDA receptor; assay: Inhibition of [3H]CPP binding to rat brain membranes.; type: cell membranes, Membrane
[4] = target: T1, Glutamate receptor ionotropic, AMPA; assay: Agonistic activity electrophysiologically against AMPA using rat cortical wedge preparation; type: functional
[5] = target: Glutamate NMDA receptor; assay: Tested in vitro for the antagonistic activity electrophysiologically against NMDA using rat cortical wedge preparation; type: functional
Method in brief: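 Rat cortical wedge preparation. The cortex was superfused with Mg²⁺-free Krebs buffer and the corpus callosum with Mg²⁺- and Ca²⁺-free Krebs buffer, at 25 °C. Compounds were added to the cortical superfusate, and the potential difference between the electrodes was recorded on a chart recorder.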

[6] = target: Glutamate receptor ionotropic, NMDA (Rattus norvegicus); assay: Tested in vitro for the antagonistic activity electrophysiologically against NMDA using rat cortical wedge preparation

SMILES | IC50 [1] | IC50 [2] | IC50 [3] | EC50 [4] | IC50 [5] | IC50 [6]
C/C=C/COc1noc(C(=O)O)c1CC(N)C(=O)O (centres undefined) | > 100 µM | > 100 µM | > 100 µM | 500 µM |  | 
NC(Cc1c(OCc2ccccc2)noc1C(=O)O)C(=O)O (centres undefined) | > 100 µM | > 100 µM | > 100 µM | > 1000 µM |  | 
Cn1oc(C(=O)O)c(CC(N)C(=O)O)c1=O (centres undefined) | > 100 µM | > 100 µM | > 100 µM | > 1000 µM |  | 
C=CCOc1noc(C(=O)O)c1CC(N)C(=O)O (centres undefined) | > 100 µM | 7.2 µM | > 100 µM | 40 µM |  | 
CCOc1noc(C(=O)O)c1CC(N)C(=O)O (centres undefined) | > 100 µM | 1 µM | > 100 µM | 4.8 µM |  | 
CCCCCOc1noc(C(=O)O)c1CC(N)C(=O)O (centres undefined) | > 100 µM | > 100 µM | > 100 µM | 1000 µM |  | 
CCCOc1noc(C(=O)O)c1CC(N)C(=O)O (centres undefined) | > 100 µM | 14 µM | > 100 µM | 79 µM |  | 
CCCCOc1noc(C(=O)O)c1CC(N)C(=O)O (centres undefined) | > 100 µM | > 100 µM | > 100 µM | 406 µM |  | 
COc1noc(C(=O)O)c1CC(N)C(=O)O (centres undefined) | > 100 µM | 0.11 µM | > 100 µM | 1.2 µM |  | 
CCn1oc(C(=O)O)c(CC(N)C(=O)O)c1=O (centres undefined) | > 100 µM | > 100 µM | > 100 µM | > 500 µM |  | 
CCOc1noc(-c2nn[nH]n2)c1CC(N)C(=O)O (centres undefined) | > 100 µM | > 100 µM | > 100 µM | 2000 µM |  | 
NC(Cc1c(O)noc1C(=O)O)C(=O)O (centres undefined) | > 100 µM | > 100 µM | > 100 µM | > 1000 µM |  | 
CCOc1noc(-c2nc[nH]n2)c1CC(N)C(=O)O (centres undefined) | > 100 µM | > 100 µM | > 100 µM | > 100 µM |  | 
NC(Cc1c(C(=O)O)on(Cc2ccccc2)c1=O)C(=O)O (centres undefined) | > 100 µM | > 100 µM | > 100 µM |  | 704 µM | 
CC(C)Oc1noc(C(=O)O)c1CC(N)C(=O)O (centres undefined) | > 100 µM | 5.5 µM | > 100 µM | 37 µM |  | 
CCOc1noc(C(=O)O)c1C/N=c1\c(O)c(O)c1=N | > 100 µM | > 100 µM | 76 µM |  |  | 603 µM
